Assay results of several laboratories.
Protocols differ between the studies behind these lines.
PIK3CG: Phosphatidylinositol 4,5-bisphosphate 3-kinase catalytic subunit gamma isoform (PIK3CG, Homo sapiens, UniProt P48736)
PTGS2: Prostaglandin G/H synthase 2 (PTGS2, Homo sapiens, UniProt P35354)
CHRM3: Muscarinic acetylcholine receptor M3 (CHRM3, Homo sapiens, UniProt P20309)
Inositol-tetrakisphosphate 1-kinase: Inositol-tetrakisphosphate 1-kinase (Homo sapiens, UniProt Q13572)

| Structure (SMILES) | target | assay | conditions | IC50 |
| --- | --- | --- | --- | --- |
| CN(C)C(=O)c1cc2cnc(Nc3cccc(-c4cccc5c(=O)cc(N6CCOCC6)oc45)c3)nc2n1C1CCCC1 | PIK3CG | enzyme activity, inhibitor, radiometric |  | 6.04 µM |
| O=C1Nc2ccccc2C1=Nc1ccccc1I | PIK3CG | enzyme activity, inhibitor, ADP detection |  | 0.00388 µM |
| COc1cc(C=NNC(=O)c2cc(-c3ccccc3)n(-c3ccc(S(N)(=O)=O)cc3)n2)cc(OC)c1OC | PTGS2 | enzyme activity, inhibitor |  | 2.69 µM |
| O=C(CCNC(=O)CNC(=O)CC(c1ccccc1)(c1ccccc1)c1ccccc1)NCC1CCN(Cc2ccc(F)cc2)CC1 | CHRM3 | ligand displacement, radioligand | cell membranes | 15.1 µM |
| COc1ccc(-c2cc(=O)c3ccc(Nc4ncc5cc(C(=O)N(C)C)n(C6CCCC6)c5n4)cc3o2)cc1 | PIK3CG | enzyme activity, inhibitor, radiometric |  | 6.03 µM |
| NS(=O)(=O)c1ccc(-n2nc(C(=O)NN3C(=O)c4ccccc4C3=O)cc2-c2ccccc2)cc1 | PTGS2 | enzyme activity, inhibitor |  | 2.64 µM |
| CN(C)C(=O)c1cc2cnc(Nc3ccc(-c4ccc5c(=O)cc(N6CCOCC6)oc5c4)cc3)nc2n1C1CCCC1 | PIK3CG | enzyme activity, inhibitor, radiometric |  | 3.39 µM |
| Nc1ncnc2c1ncn2[C@@H]1O[C@H](CO)[C@@H](O)[C@@H]1F | Inositol-tetrakisphosphate 1-kinase | enzyme activity, inhibitor |  | 0.86 µM |
| C=CCN1C(=O)C(=Nc2cccc(C)c2)c2ccccc21 | PIK3CG | enzyme activity, inhibitor, ADP detection |  | 0.0243 µM |
| CN(C)C(=O)c1cc2cnc(Nc3cncc(-c4cccc5c(=O)cc(N6CCOCC6)oc45)c3)nc2n1C1CCCC1 | PIK3CG | enzyme activity, inhibitor, radiometric |  | 6.11 µM |
| O=C(CCNC(=O)CNC(=O)CC(c1ccccc1)(c1ccccc1)c1ccccc1)NC[C@@H]1CCCN(Cc2cccnc2F)C1 | CHRM3 | ligand displacement, radioligand | cell membranes | 3.8 µM |
| Nc1ncnc2c1ncn2C1CCCO1 (centres unmarked) | Inositol-tetrakisphosphate 1-kinase | enzyme activity, inhibitor, ADP detection |  | 0.92 µM |
| FC(F)(F)CN1CC(n2cc(Oc3ccn4nc(Cl)cc4n3)cn2)C1 | Very long chain fatty acid elongase 7 (Homo sapiens, UniProt A1L3X0) | enzyme activity, inhibitor |  | > 99 µM |
| Nc1ncnc2c1cnn2C1CCCCC1 | Inositol-tetrakisphosphate 1-kinase | enzyme activity, inhibitor |  | 3.2 µM |
| O=C1Nc2ccccc2/C1=N/c1ccccc1Br | PIK3CG | enzyme activity, inhibitor, ADP detection |  | 0.176 µM |
| Nc1ncnc2c1ncn2[C@@H]1O[C@H](CO)C[C@H]1O | Inositol-tetrakisphosphate 1-kinase | enzyme activity, inhibitor |  | 3.1 µM |

| Structure (SMILES) | target | assay | conditions | IC50 |
| --- | --- | --- | --- | --- |
| Cc1ccc(CN2C(=O)C(=Nc3cccc(Cl)c3)c3ccccc32)cc1 | PIK3CG | enzyme activity, inhibitor, ADP detection |  | 0.00111 µM |
| Nc1ncnc2c1ncn2C1CCCC1 | Inositol-tetrakisphosphate 1-kinase | enzyme activity, inhibitor |  | 0.026 µM |
| O=C(CCc1ccc(Cl)cc1)N1C(=O)C(=Nc2ccc(Cl)cc2Br)c2ccccc21 | PIK3CG | enzyme activity, inhibitor, ADP detection |  | 0.00965 µM |
| CN(C)C(=O)c1cc2cnc(Nc3ccc(-c4cccc5c(=O)cc(N6CCNCC6)oc45)cc3)nc2n1C1CCCC1 | PIK3CG | enzyme activity, inhibitor, radiometric |  | > 10 µM |
| COc1nc2ccc(Br)cc2cc1[C@@H](c1ccccc1)[C@@](O)(CCN(C)C)c1cccc2ccccc12 | Retinal dehydrogenase 2 (ALDH1A2, Homo sapiens, UniProt O94788) | enzyme activity, inhibitor, fluorescence | 15 min, pH 7.5 | < 10 µM |
| O=C1C(=Nc2ccccc2I)c2ccccc2N1Cc1cccc(Cl)c1 | PIK3CG | enzyme activity, inhibitor, ADP detection |  | 0.00407 µM |
| CN(C)C(=O)c1cc2cnc(Nc3cccc4c(=O)cc(N5CCOCC5)oc34)nc2n1C1CCCC1 | PIK3CG | enzyme activity, inhibitor, radiometric |  | 1.42 µM |
| Cc1cccc(N=C2C(=O)N(Cc3ccc(Br)cc3)c3ccccc32)c1 | PIK3CG | enzyme activity, inhibitor, ADP detection |  | 0.0098 µM |
| CN(C)C(=O)c1cc2cnc(Nc3ccc(-c4cccc5c(=O)cc(N6CCOCC6)oc45)cc3)nc2n1C1CCCC1 | PIK3CG | enzyme activity, inhibitor, radiometric |  | > 10 µM |
| c1ccc(COc2[nH]cnc3ncnc2-3)cc1 | Inositol-tetrakisphosphate 1-kinase | enzyme activity, inhibitor |  | 5.3 µM |
| CC(C)NC(=O)COc1cccc(-c2nc(Nc3ccc4[nH]ncc4c3)c3ccccc3n2)c1 | UDP-glucuronosyltransferase 1A1 (UGT1A1, Homo sapiens, UniProt P22309) | enzyme activity, inhibitor |  | 0.0609 µM |
| C=CC(=O)N1CCN(c2nc(=O)n(-c3c(C)ccnc3C(C)C)c3nc(-c4c(O)cccc4F)c(F)cc23)[C@@H](C)C1 | GTPase NRas (NRAS, Homo sapiens, UniProt P01111, C181S/C186S/G12C) | enzyme activity, inhibitor |  | 0.0572 µM |
| CC(=NNC(=O)c1cc(-c2ccccc2)n(-c2ccc(S(N)(=O)=O)cc2)n1)c1ccc(Br)cc1 | PTGS2 | enzyme activity, inhibitor |  | 1.25 µM |
| Cc1cccc(N=C2C(=O)N(Cc3cccc(Cl)c3)c3ccccc32)c1 | PIK3CG | enzyme activity, inhibitor, ADP detection |  | 0.00096 µM |
| CN(C)C(=O)c1cc2cnc(Nc3cc(C(=O)O)cc(-c4ccc5c(=O)cc(N6CCOCC6)oc5c4)c3)nc2n1C1CCCC1 | PIK3CG | enzyme activity, inhibitor, radiometric |  | 17.3 µM |
| NS(=O)(=O)c1ccc(-n2nc(-c3nnc(S)o3)cc2-c2ccccc2)cc1 | PTGS2 | enzyme activity, inhibitor |  | 3.73 µM |
